Source: PubChem (Broad Institute)
RAD54 inh: blocks human RAD54 Holliday junction branch migration | 0.14% of 360,000 active | inhibition, % at 10.4 µM | FAM/BHQ fluorescence | Q92698;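 active = mean normalized replicate activity at least 40 and at least half of replicates scoring 40 or more; inconclusive = only one of the two criteria met; inactive = mean below 40 and under half of replicates reaching 40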;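 note: 0% = median of neutral control wells and 100% = median of positive control wells; inhibitors cause a drop in the FAM fluorescence signal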
N-glyco inh: blocks N-linked glycosylation in D54 reporter cells | reporter increase, % at 12.5 µM | AID 588692 | 0.23% of 360,000 active | D54 ERlucT glycosylation luciferase reporter, 24 h; percent of 100 nM tunicamycin response;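 active = mean luciferase reporter signal, scaled so untreated is 0 and the glycosylation-blocking control 100, at or above a set limit in every replicate; inconclusive = mean reaches the limit but not every replicate does; inactive = mean below the limit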;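 note: luciferase carries N-glycosylation sites so blocking glycosylation raises the light; 0% = median of neutral control wells and 100% = median of 100 nM tunicamycin wells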
RAD52 anneal inh: blocks human RAD52 DNA annealing | P43351 | recombinant RAD52 DNA annealing, FRET fluorescence | 0.46% of 360,000 active | inhibition, % at 18.7 µM;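 active = every replicate showing at least 50% inhibition; inconclusive = mean inhibition at least 50% but not in every replicate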
Target sequence (P43351 whole entry, looked up): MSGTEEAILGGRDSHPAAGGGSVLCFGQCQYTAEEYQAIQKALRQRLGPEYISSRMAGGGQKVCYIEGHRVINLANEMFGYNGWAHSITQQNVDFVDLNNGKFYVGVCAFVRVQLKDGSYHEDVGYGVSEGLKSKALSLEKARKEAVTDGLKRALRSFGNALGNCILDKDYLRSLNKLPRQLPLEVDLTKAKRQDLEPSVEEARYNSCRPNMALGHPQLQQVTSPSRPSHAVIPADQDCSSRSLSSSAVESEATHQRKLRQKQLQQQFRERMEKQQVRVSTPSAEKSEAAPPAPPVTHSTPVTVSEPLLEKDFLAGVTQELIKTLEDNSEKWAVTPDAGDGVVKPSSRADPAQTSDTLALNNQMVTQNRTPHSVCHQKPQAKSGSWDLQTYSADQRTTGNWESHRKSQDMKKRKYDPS
FN deposit inh: fibronectin deposition inhibition; AH1F fibroblasts, Alexa488-fibronectin deposition fluorescence, overnight; inhibition, % at 12.6 µM; 0.086% of 350,000 active; AID 743247;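 active = mean inhibition across replicates of 30% or more, regardless of how many single replicates reach that level; inconclusive = mean under 30% yet at least half of replicates reach 30%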;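 note: positive control wells lacked labelled fibronectin entirely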
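test system = AH1F fibroblasts assembling fluorescent fibronectin matrix | quantity = 10000 AH1F cells per well | buffer or medium = DMEM plus 2% serum, read in PBS | doses = single dose, pinned | incubation = 1 h cell attachment, overnight exposure to compound and label | detection = fluorescence at 485 nm excitation, 525 nm emission | read-out basis = inhibition from reduced deposited-fibronectin fluorescence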
MLL AF4-AF9 inh: blocks AF4 peptide binding to human AF9; P42568; AlphaScreen, biotin-AF4 peptide binding to FLAG-AF9; inhibition, % at 10 µM; 0.47% of 350,000 active; AID 651704;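 active = every replicate reaching a set inhibition limit, whatever the replicate mean, cut at about 25% in these data; inconclusive = mean inhibition reaches that limit but some replicates miss it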;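 note: 0% = plate neutral control median and 100% = total signal loss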
Starred values were filed as active, the others as inactive; ? = inconclusive; nt = no result shown; ! = not confirmed by another sample. This is a sample that favours compounds with a hit; in the whole collection about 0.92% have one here.

SMILES	RAD54 inh	N-glyco inh	RAD52 anneal inh	FN deposit inh	MLL AF4-AF9 inh
Cn1c(=O)[nH]c(=O)c2c1nc(N/N=C/c1ccncc1)n2Cc1ccc(F)cc1	?	19.1	-1.4	-16.2	-2.4
Fc1ccc(C2CCNCC2COc2ccc3c(c2)OCO3)cc1 (centres undefined)	4.8	1.3	20.9	9.2	32.0*
COc1ccc2c3c([nH]c2c1)[C@H](CO)N(C(=O)CN(C)C)CC31CN(Cc2ccncc2)C1	nt	nt	nt	nt	8.6
O=C(O)CN1C(=O)C=CC1=O	-16.6	2.0	-11.8	7.7	-4.2
C#CCOCCOCCOCCNc1nc(N2CCN(C(=O)[C@H](CCCCN)n3cc([C@@H](N)C(C)CC)nn3)CC2)nc(N2CCN(C(=O)[C@H](Cc3cc4ccccc4[nH]3)n3cc([C@@H](N)CC(C)C)nn3)CC2)n1 (some centres undefined)	59.6*	2.8	nt	nt	nt
CCCCOC(=O)Cn1c(=O)n(CC(=O)OCCCC)c2ccccc21	-2.8	-5.0	nt	nt	nt
C[C@@]12C(=O)Nc3ccc(F)cc3C(=O)N1[C@H]1c3ccccc3OC[C@@H]1[C@@H]2c1ccccc1	8.2	11.4	nt	nt	nt
CCN(CC)CCNC(=O)c1cc(S(=O)(=O)N2CCc3ccccc32)cn1C	12.8	-4.2	-5.3	-7.7	-2.7
CCC(=O)N1CC(=O)N2[C@H](C1)[C@@H](c1ccc(C#Cc3cccc(OC)c3)cc1)[C@@H]2CO	nt	nt	-4.8	nt	-1.2
COc1ccccc1C(=O)Nc1ccc2c(c1)OC[C@@H](C)N(C(C)=O)C[C@@H](C)[C@@H](OC)CN(C)C2=O	-2.8	nt	-7.0	-0.2	-10.7
COc1cccc(NC(=O)Nc2ccc3c(c2)C(=O)N(C)C[C@@H](OC)[C@H](C)CN(CC2CC2)[C@@H](C)CO3)c1	2.5	nt	64.4*	3.8	7.4
O=C1c2cccnc2-c2ncccc21	3.8	1.3	nt	nt	nt
Fc1ccc(CN2[C@@H]3CN(CC(F)(F)F)C[C@H]2C3c2ccccc2)cc1 (some centres undefined)	nt	nt	nt	-6.9	nt
Oc1c(C(Nc2ccccn2)c2cccnc2)cc(Cl)c2cccnc12 (centres undefined)	nt	-1.4	-5.2	8.5	42.8*
COc1cccc(NC(=O)Nc2ccc3c(c2)C(=O)N(C)C[C@H](OC)[C@H](C)CN(C)[C@H](C)CO3)c1	-0.1	nt	88.5*	0.5	11.0
CCOc1cc(-c2sc(Nc3ccc(CC)cc3)n[n+]2-c2ccccc2)ccc1OC	2.5	1.8	-11.7	-0.9	26.6*
CCOc1cc2c3c(c1)C(C)=CC(C)(C)N3C(=O)C2=O	12.1	15.3	-12.9	-7.4	15.5
OC[C@@H]1[C@H](c2ccc(C#Cc3cccnc3)cc2)[C@H]2CN(Cc3ccccc3F)CCCCN12	3.3	nt	53.9*	nt	10.0
C[C@H]1CN([C@@H](C)CO)C(=O)c2cccc(NC(=O)C3CCOCC3)c2O[C@H]1CN(C)C	-4.2	nt	-15.2	nt	-1.6
COc1ccccc1CNc1nc(NCc2cnc(C)cn2)c2sccc2n1	-1.9	-1.6	-8.4	35.2*	3.3
COc1cc(O)c(C(CCN2CCCC2)c2ccc(N(C)C)cc2)c(OC)c1 (centres undefined)	-2.8	-1.5	-4.2	-26.8	39.0*
CN(C)CCCNC(=O)CC1C[C@H](C(=O)N2CCCCC2)[C@@]2(CCc3ccccc3)c3[nH]c4ccccc4c3CCN2C1=O (some centres undefined)	5.6	-0.1	-13.9	5.9	5.1
O=C1C(Cl)=C(Nc2ccc3cn[nH]c3c2)C(=O)c2ccccc21	0.5	-21.6	-7.9	71.0*	3.0
CC(C)(C)S(=O)N1Cc2cc(C(=O)O)nc(-c3cccc(C#CCC4CCCC4)c3)c2[C@@H]1CCO (some centres undefined)	nt	nt	nt	0.8	nt
CCC(=O)Nc1ccc2c(c1)C(=O)N(C)C[C@@H](OC)[C@H](C)CN(C(=O)c1ccccn1)[C@H](C)CO2	4.3	nt	-15.2	11.0	?
SMILES	RAD54 inh	N-glyco inh	RAD52 anneal inh	FN deposit inh	MLL AF4-AF9 inh
O=C(Nc1ccccc1F)N1C[C@@H]2N[C@H](C1)C2c1ccc(/C=C/c2ccccc2)cc1 (some centres undefined)	nt	nt	69.1*	8.9	8.2
O=C(C1CCCCC1)N1CC(=O)N2[C@H](CO)[C@H](c3ccc(C#CCc4ccccc4)cc3)[C@H]2C1	nt	nt	5.9	nt	2.3
Cc1cc(C)cc(N=Cc2ccc([N+](=O)[O-])s2)c1	nt	22.1	nt	-6.1	nt
O=C(Nc1cc(F)ccc1F)N1CCCCN2[C@@H](CO)[C@@H](c3ccc(C4=CCCCC4)cc3)[C@@H]2C1	-0.2	nt	54.4*	-1.3	15.6
COc1ccc(C#Cc2ccc3c(c2)[C@H]2[C@H](CCN2S(=O)(=O)c2cccc(OC)c2)[C@H](CO)N3C)cc1	7.7	nt	62.1*	-15.4	2.0
C[C@@H]1CN([C@@H](C)CO)C(=O)c2c(c3ccccc3n2C)-c2ccccc2CO[C@H]1CN(C)Cc1ccc2c(c1)OCCN2C	nt	nt	28.1	-4.3	39.0*
C[C@@H]1CN([C@@H](C)CO)C(=O)c2cc(-c3ccccc3)cnc2O[C@@H]1CN(C)Cc1ccccc1	-3.4	nt	2.0	38.5*	-0.9
C[C@@]12C(=O)Nc3ccc(Cl)cc3C(=O)N1[C@H]1c3ccccc3OC[C@@H]1[C@@H]2c1ccccc1	-3.6	27.6*	nt	nt	nt
Oc1cc2c(cc1O)C1c3ccc(O)c(O)c3OCC1(O)C2 (centres undefined)	1.9	-0.5	0.3	nt	40.0*
Cn1c(=O)[nH]c(=O)c2c1nc(N/N=C/c1cccnc1)n2Cc1ccc(Cl)cc1	-2.9	53.2*	-16.8	1.7	1.4
CC(=O)c1cccc(Nc2cc(C)nc3ccccc23)c1	20.6	0.5	8.5	-13.0	-11.2
C[C@H](CO)N1C[C@H](C)[C@H](CN(C)S(C)(=O)=O)Oc2ccc(NC(=O)Nc3ccc4c(c3)OCO4)cc2C1=O	12.0	nt	5.6	nt	1.9
NC(=O)c1ccc(N=Cc2ccc([N+](=O)[O-])s2)cc1	nt	43.9*	-10.1	-2.4	-7.9
O=C(c1cc2ccccc2cc1O)N1CCN(c2ccccn2)CC1	0.1	0.0	-0.6	11.9	1.9
C[C@@]12C(=O)Nc3ccc(F)cc3C(=O)N1[C@H]1c3cc(Cl)ccc3OC[C@@H]1[C@@H]2c1ccccc1	-11.7	27.6*	-44.4	5.8	-1.8
NC(N)=Nc1nc(-c2ccccc2)c2cc(F)ccc2n1	55.9*	6.2	42.3	-10.5	13.4
Cc1ccccc1-c1ccc(C2[C@@H]3CN(C(=O)C4CC4)C[C@H]2N3)cc1 (some centres undefined)	nt	nt	83.7*!	17.4	-13.2
CN(C)c1ccc(/C=N/N2CCN(Cc3ccccc3Cl)CC2)cc1	2.4	1.4	-29.9	-1.6	30.8*
C[C@@H]1CN([C@H](C)CO)C(=O)Cc2cc(N(C)C)ccc2O[C@H]1CN(C)Cc1ccc(C(=O)O)cc1	2.0	nt	-11.8	-5.8	-2.8
O=C(Nc1ccc2cn[nH]c2c1)c1c(Cl)cccc1Cl	3.3	-1.1	nt	nt	nt
O=C(Nc1cccc(NC(=O)c2cccs2)c1)c1ccc([N+](=O)[O-])o1	-24.4	59.3*	-4.0	6.6	-1.8
